Assay results: publication PMC4059610 (Cell, 2014)

What was measured:
WRC = settings: ref Nakao et al., 2008, Tai et al., 2010 (PCDH10, PCDH19), Bernadskaya et al., 2012, Stavoe et al., 2012 (DCC), 2012 (ROBO1), Karpushev et al., 2011 (ENaC); cited from earlier work
WRC (2MBP-ΔWRC) = assay: MBP pull-down by immobilized 2MBP-ΔWRC; assay type: binding, human; settings: data not shown
Procedure, shortened: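 Bait was immobilized 2MBP-ΔWRC, either wild type or the AW form (R106A/G110W in Abi2). It was mixed on affinity beads with a 5- to 10-fold excess of GST-tagged receptor cytoplasmic tails, purified by glutathione affinity chromatography with or without ion exchange and size exclusion. Beads were incubated and washed, then eluted with maltose. Retained proteins were seen on Coomassie-stained gels.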

[1] = tested on: 2MBP-ΔWRC / GST-hPCDH10 CT interaction; assay: Competition of 2MBP-ΔWRC pull-down of PCDH10 CT; assay type: binding, human; settings: Fig. 1D
Procedure, shortened: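 Immobilized 2MBP-ΔWRC bait was mixed on affinity beads with a 5- to 10-fold excess of GST-tagged PCDH10 cytoplasmic tail prey, with wild-type WIRS peptide or T8A/F9A mutant peptide as competitor. After incubation and washing, bound proteins were eluted with maltose.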

WRC / Arp2/3 complex = assay: Arp2/3-mediated pyrene-actin assembly assay; assay type: biochemical; settings: minimal WIRS peptide; 100 nM WRC217, Fig. 5A
[2] = tested on: endogenous PCDH10/WRC interaction; assay: Co-immunoprecipitation of WRC; assay type: binding; settings: 5 mM WIRS peptide, anti-WAVE1, mouse brain lysate, n = 7, p = 0.00003, Fig. 6B
endogenous WRC = assay: GST-PCDH10 CT pull-down of endogenous WRC from mouse brain lysate; assay type: binding; settings: 100 μM WIRS peptide, Fig. 6A
Procedure, shortened: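 Immobilized GST-PCDH10 cytoplasmic tail was incubated with mouse brain lysate on glutathione affinity beads. Competitor was buffer or 100 μM WIRS peptide, either wild type or T8A/F9A mutant. Beads were washed and bound proteins eluted with reduced glutathione. Retained endogenous WRC was detected by Western blot.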

In the case of DCC: netrin receptor, the “Previously shown interaction with the WRC, biochemical or genetic” value (WRC) is given as “previously shown to interact with the WRC biochemically or genetically”.

For “FAT2: protocadherin FAT2, WIRS motif only found in human, mouse and chicken”, the “Binding to WRC in vitro using its WIRS motif” value (WRC (2MBP-ΔWRC)) was “binds the WRC in vitro using its WIRS motif”.

With “WIRS peptide: peptide containing the conserved sequence RSFSTFGKE of PCDH10 (WRC interacting receptor sequence)” the “Blocking of PCDH10 CT binding to 2MBP-ΔWRC” value [1] was “blocked this interaction”, the “Effect on Rac1 stimulation of WRC activity” value (WRC / Arp2/3 complex) was “had no effect on Rac1 stimulation” and the “Effect on co-immunoprecipitation of PCDH10 with WRC” value [2] was “weakened”. For the same substance, the “Blocking of GST-PCDH10 CT pull-down of endogenous WRC” value (endogenous WRC) was “completely blocked the interaction”.
